# Assay results reported in ChEMBL document CHEMBL1926614, “Substituted thiazoles V. synthesis and antitumor activity of novel thiazolo[2,3-b]quinazoline and pyrido[4,3-d]thiazolo[3,2-a]pyrimidine analogues” (2012).
# How the values were obtained:
# Format in all cases: functional
# [1] = system: UACC-257; experiment: Growth inhibition of human UACC257 cells at 10 uM after 48 hrs by coulter counting; details: UACC-257, 48 h, read-out: GI
# Outline: (§1)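 Single-dose screen in the NCI 60 human tumor cell line panel (nine subpanels). Compounds dissolved in DMSO and diluted in phosphate buffered saline, keeping final DMSO below 1%. Added in duplicate wells to cells at 6 × 10⁴ cells/ml. Controls held PBS and DMSO at matching dilutions. Incubated at 37 °C, humidified, 5% CO₂. Reported as percent growth of treated cells.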
# [2] = system: HCT-116; experiment: Growth inhibition of human HCT116 cells at 10 uM after 48 hrs by coulter counting; details: HCT-116, 48 h, read-out: GI
# Outline: (§2)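 Single-dose primary screen across the full NCI 60-cell-line panel. Stocks were made in DMSO and diluted in PBS to a final DMSO below 1%. Cultures at 6 × 10⁴ cells/ml were run in duplicate wells alongside PBS/DMSO vehicle controls at 37 °C in humidified 5% CO₂. Data were expressed as percent growth of treated cells.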
# [3] = system: LOX IMVI; experiment: Growth inhibition of human LOXIMVI cells at 10 uM after 48 hrs by coulter counting; details: read-out: GI; outline: as §2
# [4] = system: NCI-H226; experiment: Growth inhibition of human NCI-H226 cells at 10 uM after 48 hrs by coulter counting; details: NCI-H226, 48 h, read-out: GI; outline: as §2
# [5] = system: SNB-75; experiment: Growth inhibition of human SNB75 cells at 10 uM after 48 hrs by coulter counting; details: SNB-75, 48 h, read-out: GI; outline: as §2
# [6] = system: A498; experiment: Growth inhibition of human A498 cells at 10 uM after 48 hrs by coulter counting; details: A498, 48 h, read-out: GI; outline: as §2
# [7] = system: UACC-62; experiment: Growth inhibition of human UACC62 cells at 10 uM after 48 hrs by coulter counting; details: UACC-62, 48 h, read-out: GI; outline: as §1
# [8] = system: MCF7; experiment: Growth inhibition of human MCF7 cells at 10 uM after 48 hrs by coulter counting; details: MCF7, 48 h, read-out: GI; outline: as §2
# [9] = system: HOP-62; experiment: Growth inhibition of human HOP62 cells at 10 uM after 48 hrs by coulter counting; details: HOP-62, 48 h, read-out: GI; outline: as §2
# [10] = system: MDA-MB-435; experiment: Growth inhibition of human MDA-MB-435 cells at 10 uM after 48 hrs by coulter counting; details: MDA-MB-435, 48 h, read-out: GI; outline: as §2
# [11] = system: HL-60(TB); experiment: Growth inhibition of human HL-60(TB) cells at 10 uM after 48 hrs by coulter counting; details: HL-60, 48 h, read-out: GI
# Outline: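 Test compound was dissolved in DMSO and diluted in phosphate-buffered saline to a final DMSO level below 1%. Dilutions were plated in duplicate with cell culture at 6 × 10⁴ cells/ml. Vehicle controls held PBS and DMSO at matching dilutions. Incubation was at 37 °C, humidified, under 5% CO₂. Data were reported as percent growth of treated cells.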
# [12] = system: MOLT-4; experiment: Growth inhibition of human MOLT4 cells at 10 uM after 48 hrs by coulter counting; details: MOLT-4, 48 h, read-out: GI; outline: as §2
# [13] = system: RPMI-8226; experiment: Growth inhibition of human RPMI8226 cells at 10 uM after 48 hrs by coulter counting; details: RPMI-8226, 48 h, read-out: GI; outline: as §2
# [14] = system: U-251; experiment: Growth inhibition of human U251 cells at 10 uM after 48 hrs by coulter counting; details: U-251, 48 h, read-out: GI; outline: as §1
# [15] = Growth inhibition of human NCI-322M cells at 10 uM after 48 hrs by coulter counting; details: read-out: GI; outline: as §2
# [16] = system: CCRF-CEM; experiment: Growth inhibition of human CCRF-CEM cells at 10 uM after 48 hrs by coulter counting; details: read-out: GI; outline: as §2
# [17] = system: SK-MEL-2; experiment: Growth inhibition of human SK-MEL-2 cells at 10 uM after 48 hrs by coulter counting; details: SK-MEL-2, 48 h, read-out: GI; outline: as §2
# [18] = system: IGROV-1; experiment: Growth inhibition of human IGROV1 cells at 10 uM after 48 hrs by coulter counting; details: IGROV-1, 48 h, read-out: GI; outline: as §2
# [19] = system: HCC 2998; experiment: Growth inhibition of human HCC2998 cells at 10 uM after 48 hrs by coulter counting; details: HCC 2998, 48 h, read-out: GI; outline: as §2
# [20] = system: OVCAR-4; experiment: Growth inhibition of human OVCAR4 cells at 10 uM after 48 hrs by coulter counting; details: OVCAR-4, 48 h, read-out: GI; outline: as §2
# [21] = system: CAKI-1; experiment: Growth inhibition of human Caki1 cells at 10 uM after 48 hrs by coulter counting; details: CAKI-1, 48 h, read-out: GI; outline: as §2
# [22] = system: BT-549; experiment: Growth inhibition of human BT549 cells at 10 uM after 48 hrs by coulter counting; details: BT-549, 48 h, read-out: GI; outline: as §2
# [23] = system: KM12; experiment: Growth inhibition of human KM12 cells at 10 uM after 48 hrs by coulter counting; details: KM12, 48 h, read-out: GI; outline: as §2
# [24] = system: UO-31; experiment: Growth inhibition of human UO31 cells at 10 uM after 48 hrs by coulter counting; details: UO-31, 48 h, read-out: GI; outline: as §1
# [25] = system: A549; experiment: Growth inhibition of human A549 cells at 10 uM after 48 hrs by coulter counting; details: A549, 48 h, read-out: GI; outline: as §2
# [26] = system: SF-295; experiment: Growth inhibition of human SF295 cells at 10 uM after 48 hrs by coulter counting; details: SF-295, 48 h, read-out: GI; outline: as §2
# [27] = system: HT-29; experiment: Growth inhibition of human HT-29 cells at 10 uM after 48 hrs by coulter counting; details: HT-29, 48 h, read-out: GI; outline: as §2
# [28] = system: NCI-H522; experiment: Growth inhibition of human NCI-H522 cells at 10 uM after 48 hrs by coulter counting; details: NCI-H522, 48 h, read-out: GI; outline: as §2
# [29] = system: EKVX; experiment: Growth inhibition of human EKVX cells at 10 uM after 48 hrs by coulter counting; details: read-out: GI; outline: as §2
# [30] = system: T47D; experiment: Growth inhibition of human T47D cells at 10 uM after 48 hrs by coulter counting; details: read-out: GI; outline: as §1
# [31] = system: ACHN; experiment: Growth inhibition of human ACHN cells at 10 uM after 48 hrs by coulter counting; details: read-out: GI; outline: as §2
# [32] = system: SK-MEL-5; experiment: Growth inhibition of human SK-MEL-5 cells at 10 uM after 48 hrs by coulter counting; details: SK-MEL-5, 48 h, read-out: GI; outline: as §2
# [33] = system: SF-539; experiment: Growth inhibition of human SF539 cells at 10 uM after 48 hrs by coulter counting; details: SF-539, 48 h, read-out: GI; outline: as §2
# [34] = system: SK-MEL-28; experiment: Growth inhibition of human SK-MEL-28 cells at 10 uM after 48 hrs by coulter counting; details: SK-MEL-28, 48 h, read-out: GI; outline: as §2
# [35] = system: NCI-H23; experiment: Growth inhibition of human NCI-H23 cells at 10 uM after 48 hrs by coulter counting; details: NCI-H23, 48 h, read-out: GI; outline: as §2
# [36] = system: SNB-19; experiment: Growth inhibition of human SNB19 cells at 10 uM after 48 hrs by coulter counting; details: SNB-19, 48 h, read-out: GI; outline: as §2
# [37] = system: M14; experiment: Growth inhibition of human M14 cells at 10 uM after 48 hrs by coulter counting; details: M14, 48 h, read-out: GI; outline: as §2
# [38] = system: SF-268; experiment: Growth inhibition of human SF268 cells at 10 uM after 48 hrs by coulter counting; details: SF-268, 48 h, read-out: GI; outline: as §2
# [39] = system: NCI/ADR-RES; experiment: Growth inhibition of human NCI/ADR-RES cells at 10 uM after 48 hrs by coulter counting; details: read-out: GI; outline: as §2
# [40] = system: K562; experiment: Growth inhibition of human K562 cells at 10 uM after 48 hrs by coulter counting; details: K562, 48 h, read-out: GI; outline: as §2
# [41] = system: NCI-H460; experiment: Growth inhibition of human NCI-H460 cells at 10 uM after 48 hrs by coulter counting; details: NCI-H460, 48 h, read-out: GI; outline: as §2
# [42] = system: DU-145; experiment: Growth inhibition of human DU145 cells at 10 uM after 48 hrs by coulter counting; details: DU-145, 48 h, read-out: GI; outline: as §2
smiles,measurement,setting,value
COc1ccc(/C=C2\CCCC3=C2N=C2SC=CN2C3c2ccc(OC)c(OC)c2)cc1OC (configuration not stated),inhibition of growth at 10 µM,[1],10.5%
same,inhibition of growth at 10 µM,[2],> 10%
same,inhibition of growth at 10 µM,[3],16.4%
same,inhibition of growth at 10 µM,[4],> 10%
same,inhibition of growth at 10 µM,[5],12.4%
same,inhibition of growth at 10 µM,[6],> 10%
same,inhibition of growth at 10 µM,[7],> 10%
same,inhibition of growth at 10 µM,[8],> 10%
same,inhibition of growth at 10 µM,[9],> 10%
same,inhibition of growth at 10 µM,[10],> 10%
same,inhibition of growth at 10 µM,[11],17.5%
same,inhibition of growth at 10 µM,[12],> 10%
same,inhibition of growth at 10 µM,[13],> 10%
same,inhibition of growth at 10 µM,[14],> 10%
same,inhibition of growth at 10 µM,[15],> 10%
same,inhibition of growth at 10 µM,[16],> 10%
same,inhibition of growth at 10 µM,[17],> 10%
same,inhibition of growth at 10 µM,[18],> 10%
same,inhibition of growth at 10 µM,[19],14.9%
same,inhibition of growth at 10 µM,[20],> 10%
same,inhibition of growth at 10 µM,[21],> 10%
same,inhibition of growth at 10 µM,[22],> 10%
same,inhibition of growth at 10 µM,[23],> 10%
same,inhibition of growth at 10 µM,[24],27.9%
same,inhibition of growth at 10 µM,[25],> 10%
same,inhibition of growth at 10 µM,[26],> 10%
same,inhibition of growth at 10 µM,[27],> 10%
same,inhibition of growth at 10 µM,[28],10.3%
same,inhibition of growth at 10 µM,[29],> 10%
same,inhibition of growth at 10 µM,[30],> 10%
same,inhibition of growth at 10 µM,[31],> 10%
same,inhibition of growth at 10 µM,[32],> 10%
same,inhibition of growth at 10 µM,[33],> 10%
same,inhibition of growth at 10 µM,[34],> 10%
same,inhibition of growth at 10 µM,[35],> 10%
same,inhibition of growth at 10 µM,[36],> 10%
same,inhibition of growth at 10 µM,[37],> 10%
same,inhibition of growth at 10 µM,[38],> 10%
same,inhibition of growth at 10 µM,[39],> 10%
same,inhibition of growth at 10 µM,[40],> 10%
same,inhibition of growth at 10 µM,[41],> 10%
same,inhibition of growth at 10 µM,[42],> 10%
